PAFAH2 inh = PAFAH2 enzyme inhibitors, primary screen, biochemical, fluorescence polarization, human; recombinant PAFAH2, FP-rhodamine activity probe; inhibition, % at 3.39 µM; 340,000 compounds, 0.99% hits; AID 492956, 2010;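 active = inhibition above the mean over all tested compounds plus 3 SD, cut at about 30% in these data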;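 also: inhibitors block probe labeling of enzyme so polarization drops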
PAFAH1B2 inh = PAFAH1B2 enzyme inhibitors, primary screen, biochemical, fluorescence polarization, human. recombinant PAFAH1B2, FP-rhodamine activity probe. inhibition, % at 3.39 µM. 340,000 compounds, 1.2% hits;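 active = inhibition above the mean of all tested compounds plus 3 SD, cut at about 24% in these data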
Target sequence (P68402 whole entry, looked up): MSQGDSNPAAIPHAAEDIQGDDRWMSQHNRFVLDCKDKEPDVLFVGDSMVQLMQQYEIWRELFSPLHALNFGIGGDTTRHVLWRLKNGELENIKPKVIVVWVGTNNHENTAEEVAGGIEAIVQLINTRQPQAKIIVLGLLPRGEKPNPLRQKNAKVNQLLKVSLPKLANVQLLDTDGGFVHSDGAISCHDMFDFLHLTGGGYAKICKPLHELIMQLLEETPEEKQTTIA
PAFAH1B3 FP inh = PAFAH1B3 enzyme inhibitors, primary screen, biochemical, fluorescence polarization, human; inhibition, % at 3.39 µM; recombinant PAFAH1B3, FP-rhodamine probe; 340,000 compounds, 0.28% hits; Platelet-activating factor acetylhydrolase IB subunit alpha1 (Homo sapiens), Q15102; AID 492972, 2010;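 active = inhibition above the screen-wide average of all tested compounds plus 3 SD, cut at about 25% in these data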
Target sequence (Q15102 whole entry, looked up): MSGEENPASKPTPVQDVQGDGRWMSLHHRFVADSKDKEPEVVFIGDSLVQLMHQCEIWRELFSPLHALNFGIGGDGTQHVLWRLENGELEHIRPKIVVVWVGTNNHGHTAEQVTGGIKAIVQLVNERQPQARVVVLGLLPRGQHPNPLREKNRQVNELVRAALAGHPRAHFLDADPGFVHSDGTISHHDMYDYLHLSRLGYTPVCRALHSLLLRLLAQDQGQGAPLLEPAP
ARFGAP1 inh = inhibitors of rat ARFGAP1 GAP activity, primary screen, biochemical, fluorescence polarization, GDP tracer | 360,000 compounds, 0.26% hits | AID 651572, 2012 | Arfgap1-stimulated ARF1 GTP hydrolysis, GDP FP detection | inhibition, % at 16.5 µM | ADP-ribosylation factor GTPase-activating protein 1 (Rattus norvegicus), Q62848;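 active = inhibition above a per-plate limit, mean inhibition of low control wells plus 3 SD, cut at about 25% in these data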
Target sequence (Q62848 1-136 limits assumed): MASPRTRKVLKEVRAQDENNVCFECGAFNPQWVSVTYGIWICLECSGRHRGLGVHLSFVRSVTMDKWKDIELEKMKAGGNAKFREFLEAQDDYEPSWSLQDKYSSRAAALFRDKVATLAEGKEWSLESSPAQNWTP
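System: truncated rat Arfgap1 GAP domain / Benchmarks: high control wells lacking Arfgap1, low control full reaction with DMSO / Times: compound-enzyme preincubation 20 min, reaction 120 min, detection 60 min, 25 °C / Repeats: one replicate per compound / Also added: human ARF1(Δ1-17)-GTP substrate / Measured by: Tracer-displacement fluorescence polarization with EDTA stop, 620/688 nm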
ASAP1 GAP inh = inhibitors of human ASAP1 ArfGAP activity, primary screen, biochemical, fluorescence polarization; 360,000 compounds, 0.19% hits; AID 624377, 2012; inhibition, % at 16.5 µM; ASAP1-stimulated ARF1 GTP hydrolysis, GDP FP detection; Arf-GAP with SH3 domain, ANK repeat and PH domain-containing protein 1 (Homo sapiens), …; in the data active = inhibition above about 25%
pPAFAH FP inh = pPAFAH enzyme inhibitors, primary screen, biochemical, fluorescence polarization, human | inhibition, % at 3.39 µM | Platelet-activating factor acetylhydrolase (Homo sapiens), Q13093 | 330,000 compounds, 1.5% hits | recombinant pPAFAH, FP-rhodamine probe fluorescence polarization;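 active = inhibition above the mean inhibition across the screen plus 3 SD, cut at about 25% in these data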;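 also: inhibitors block binding of the rhodamine activity-based probe so polarization drops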
Of the large screens only hits and unclear results are named; the others gave an inactive call. Compounds with a hit are over-represented: about 2.8% of the library has one in this group of screens.

O=C(CCS(=O)(=O)c1ccc(Cl)cc1)Nc1nnc(-c2ccco2)o1	none
COc1cc(-c2nc(-c3ccccc3)c(-c3cccs3)[nH]2)cc(OC)c1O	pPAFAH FP inh 32
CCN(CC)S(=O)(=O)c1cccc(C(=O)N/N=C/c2ccc(O)c(O)c2O)c1	pPAFAH FP inh 30
N#CCC(=O)Nc1ccc(C(=O)OCC(=O)NNC(=O)c2ccc(Cl)cc2)cc1	none
CC(=O)c1ccc(N2CCN(C(=O)/C=C/c3ccc(S(=O)(=O)N4CCOCC4)cc3)CC2)cc1	pPAFAH FP inh 32
COc1ccccc1NS(=O)(=O)c1ccc(O)c(C(=O)OCC(=O)Nc2ccccc2F)c1	PAFAH2 inh 34
CC(C)C(c1nnnn1CCc1ccccc1)N1CCSCC1 (stereo unspecified)	none
Cc1ccc(S(=O)(=O)N2CCN(C(=O)c3ccccc3Cc3ccccc3)CC2)c(C)c1	PAFAH1B2 inh 27
COC(=O)/C=C1\OCc2cc(C)ccc21	none (no result: PAFAH2 inh, PAFAH1B2 inh, PAFAH1B3 FP inh, pPAFAH FP inh)
C=CCN1CCS(=O)(=O)N(Cc2ccccc2)[C@@H](C(C)C)C1=O	none
O=C(NCc1n[nH]c(=S)n1-c1ccc(Br)cc1)c1ccc(S(=O)(=O)N2CCCCC2)cc1	PAFAH1B2 inh 30
CC(CCc1ccccc1)NS(=O)(=O)c1ccccc1 (stereo unspecified)	PAFAH1B2 inh 33
Cc1ccc(CNC(=O)C(=O)NCC2OCCN2S(=O)(=O)c2ccc(Cl)cc2)cc1 (stereo unspecified)	none
N#Cc1cc2c(nc1SCC(N)=O)CCCCC2	none
O=C1/C(=C\c2ccco2)SC(=S)N1Cc1ccccc1	pPAFAH FP inh 25
CN1CCN(CCCNc2nc3ccccc3c3nc(-c4ccccc4)nn23)CC1	none (no result: pPAFAH FP inh)
C=C1C(=O)[C@@]23[C@H](O)C[C@@H]4C(C)(C)CC[C@H](O)[C@]4(C)[C@@H]2C[C@H](O)[C@@H]1[C@H]3O	PAFAH1B2 inh 81
O=C(Oc1ccc(-c2ccccc2)cc1)c1ccco1	PAFAH1B2 inh 32 (no result: pPAFAH FP inh)
O=C(CSc1ncn[nH]1)NCCc1ccc(Cl)cc1	PAFAH1B2 inh 31
c1ccc(CN=C2CCCc3ccccc3N2)cc1	none (no result: PAFAH2 inh, PAFAH1B2 inh, PAFAH1B3 FP inh, pPAFAH FP inh)
O=C1c2cccc3c([N+](=O)[O-])ccc(c23)C(=O)N1c1ccc(Cl)cn1	PAFAH1B3 FP inh 34
COc1ccc(OC)c(CNC(=O)Cc2c(C(=O)O)[nH]c3ccc(Cl)cc23)c1	none
Cc1cc(O)c(C(=O)/C=C/c2ccc(C(C)C)cc2)c(=O)o1	PAFAH1B2 inh 28 (no result: pPAFAH FP inh)
COc1ccc(-c2nnc(C)c3nocc23)cc1	pPAFAH FP inh 25
COc1cc(OC)c(NC(=O)CCNS(=O)(=O)c2ccc3c(c2)oc(=O)n3C)cc1Cl	pPAFAH FP inh 25
CN(C)C(=O)CCc1ccc2c3c([nH]c2c1)[C@]1(C)[C@@H](C(=O)N2CCCCC2)C[C@H](CC(=O)NCC24CC5CC(CC(C5)C2)C4)C(=O)N1CC3	pPAFAH FP inh 31
O=C(Nc1cccc(NC(=O)c2ccccc2)n1)c1ccccc1	none
Cc1cc(C(=O)N/N=C2\CCCC(=O)C2)c(C)n1-c1ccccc1	pPAFAH FP inh 28
Cn1cnnc1SCc1ccccc1	none
COc1c2ccc(OCC/C(C)=C/C(=O)C=C(C)C)cc2nc2occc12	none
O=C(CN(Cc1ccco1)Cc1cccs1)N1CCN(S(=O)(=O)c2cccc(F)c2)CC1	PAFAH1B2 inh 26
O=C(N/N=C/c1cc(Cl)cc([N+](=O)[O-])c1O)NC12CC3CC(CC(C3)C1)C2	PAFAH2 inh 53, PAFAH1B2 inh 59
NC(=O)c1ccsc1NC(=O)CS(=O)(=O)c1ccccc1	none
COc1ccc(CC(=O)OCC(=O)Nc2ccc(F)cc2)cc1	none (no result: pPAFAH FP inh)
C[C@H](CO)N1C[C@H](C)[C@@H](CN(C)C(=O)Nc2ccc(C(F)(F)F)cc2)Oc2c(NC(=O)CCC(F)(F)F)cccc2C1=O	PAFAH1B2 inh 28
COC(=O)c1sc(-c2ccc(Cl)cc2)cc1NC(=O)COCC(=O)O	PAFAH1B2 inh 43
C(=Nn1cnnc1)c1ccc2c(c1)CCC2	none (no result: PAFAH2 inh, PAFAH1B2 inh, PAFAH1B3 FP inh, pPAFAH FP inh)
COc1cc(NC(=O)N2CCc3nc(NCc4cccc(Oc5ccccc5)c4)ncc3C2)cc(OC)c1OC	none (no result: PAFAH2 inh, PAFAH1B2 inh, PAFAH1B3 FP inh, pPAFAH FP inh)
Cc1ccc(CNC(=O)CCn2cc(-c3ccc(F)cc3)nc2-c2ccncc2)cc1	PAFAH1B2 inh 29
NC(=O)NC(=O)COC(=O)c1cccc(NS(=O)(=O)/C=C/c2ccccc2)c1	none
O=C1CC(c2ccco2)CC(O)=C1C=Nc1cc(Cl)ccc1O (stereo unspecified)	pPAFAH FP inh 34
COc1cccc(C(=O)OCC(=O)c2ccc(Br)s2)c1	PAFAH2 inh 46
CCOc1ccc(N(CC)C(=O)COc2cc(=O)n(C)c3ccccc23)cc1	pPAFAH FP inh 28
CC(C)[C@H](NC(=O)C1CCN(S(=O)(=O)c2ccccc2)CC1)C(=O)NCc1ccc(F)cc1	none
COc1cc(-c2nc(-c3ccccc3)c(-c3cccs3)[nH]2)cc(OC)c1OC	none
CCc1c(C2(O)CCCCC2)[nH]c2cc(C(F)(F)F)ccc12	none (no result: ARFGAP1 inh, ASAP1 GAP inh)
O=C(N/C(=C/c1cccc(Br)c1)C(=O)N1CCOCC1)c1ccco1	none (no result: PAFAH2 inh, PAFAH1B2 inh, PAFAH1B3 FP inh, pPAFAH FP inh)
CC(=O)Nc1ccc(C(=O)OCc2ccc(Cl)cc2)cc1	PAFAH2 inh 31
NC(=O)Cc1ccc(C(=O)c2ccccc2)s1	none
CCCNC(=O)C1(C)CCN(CCC(=O)c2ccc(Br)cc2)C1 (stereo unspecified)	none (no result: PAFAH2 inh, PAFAH1B2 inh, PAFAH1B3 FP inh, pPAFAH FP inh)

Compound activity (PubChem)
